Only a selection was taken, and hits are over-represented in it overall.
H69AR growth 86K – proliferation blockers of H69AR lung cancer cells, primary screen, cell-based, human, 86K library. H69AR lung tumor viability, ATP luminescence, 72 h; stronger effect = lower value. viability, % at 10 µM. 85,000 tested, 6% active. AID 598, 2007;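 active = viability at or below 40%; inactive = viability above 40%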;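 also: multidrug resistant small cell line overexpressing MRP-1 efflux transporter; 100% = mean luminescence of untreated control wells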
HCT116 bCat-KO – primary screen for growth suppressors in beta-catenin knockout HCT116 cells (colon tumor, human) | HCT116 beta-catenin knockout viability, CellTiter-Glo, 60 h; stronger effect = lower value | viability, % at 10 µM | 140,000 tested, 1.5% active;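 active = viability at or under a set limit, the compound median less 4 SD, cut at about 6% in these data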;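 also: 0% = Hyamine 1622 control at 20 µM and 100% = untreated cell control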
HCT116 PTEN-null – growth suppression of PTEN-null HCT116, primary screen, cell-based, CellTiter-Glo | HCT116 PTEN-null viability, 60 h; stronger effect = lower value | viability, % at 10 µM | 140,000 tested, 1.2% active;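 active = viability at or below a set limit, 4 SD under the median of all tested compounds, cut at about 3.7% in these data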;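 also: PTEN knockout HCT116 line with beta catenin targeted HCT116 as companion control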
Fibroblast inh – antiproliferative effect on LL 47 fibroblasts – human, LL 47 cells, CellTiter-Glo luminescence, primary screen; LL 47 human lung fibroblast viability, ATP luminescence; stronger effect = lower value; viability, % at 10 µM; 85,000 tested, 1.1% active; AID 719, 2007;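 active = viability at or below 50% in the single dose screen; inactive = viability above 50%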;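 also: compound exposure lasted 72 h before the ATP readout; 100% = median luminescence of untreated cell-only wells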
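Test system: LL 47 human lung fibroblasts / Quantity: 1,150 cells in each well / Medium: IMEM growth medium with 15% fetal bovine serum / Incubation: 72 h compound exposure at 37 °C after overnight plating / Detection: CellTiter-Glo luminescence measuring cellular ATP / Read-out: % viability versus median cells-only luminescence / Benchmarks: cell-only wells, no compound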
HUVEC inhibit – inhibitors of HUVEC proliferation, primary screen, cell-based, 384-well; AID 648, 2007; 86,000 tested, 1.1% active; CellTiter-Glo luminescence, 72 h; stronger effect = lower value; viability, % at 10 µM (by protocol);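 active = viability at or below 30%; inactive = viability above 30%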;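 also: 100% = median luminescence of DMSO-only cell control wells on each plate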
* hit, by the source's call.

Screening O=C(Nc1ccc(CN2CCOCC2)cc1)c1cc2ccccc2o1 returned H69AR growth 86K 92, HCT116 bCat-KO 65, HCT116 PTEN-null 74, Fibroblast inh 110 and HUVEC inhibit 104.
CC(C)CSc1nc2c(c(=O)[nH]c(=O)n2C)n1CC(O)COc1cccc2ccccc12 (stereo not drawn) was read as H69AR growth 86K 32*, HCT116 bCat-KO 68, HCT116 PTEN-null 68, Fibroblast inh 91 and HUVEC inhibit 79.
Screening O=S(=O)(CC(CN1CCCC1)N1CCCC1)c1ccc2ccccc2c1 (stereo not drawn) returned H69AR growth 86K 1.9*, HCT116 bCat-KO 1.9*, HCT116 PTEN-null 2.1*, Fibroblast inh 3.5* and HUVEC inhibit 18*.
`CCN(CC)c1ccc2c(c1)oc(=O)c1c(Cl)cc(=O)oc12` gave H69AR growth 86K 1.9*, HCT116 bCat-KO 3.0*, HCT116 PTEN-null 2.0*, Fibroblast inh 11* and HUVEC inhibit 38.
Screening CCOCC(=O)Nc1cccc(OC)c1 returned H69AR growth 86K 28*, HCT116 bCat-KO 93, HCT116 PTEN-null 95, Fibroblast inh 96 and HUVEC inhibit 91.
For CCc1ccc2c(c1)/C(=C/C(=O)c1cccs1)C(=O)N2 the results were H69AR growth 86K 1.7*, HCT116 bCat-KO 0.8*, HCT116 PTEN-null 0.8*, Fibroblast inh 6.5* and HUVEC inhibit 67.
`c1ccc(-c2ccc3c(c2)c2c4n3CCN=C4CCC2)cc1` gave H69AR growth 86K 24*, HCT116 bCat-KO 20, HCT116 PTEN-null 25, Fibroblast inh 75 and HUVEC inhibit 28*.
Screening Cc1ccc2c(c1)cc(CN(Cc1cccs1)C(=O)c1ccco1)c1nnnn12 returned H69AR growth 86K 57, HCT116 bCat-KO 82, HCT116 PTEN-null 75, Fibroblast inh 81 and HUVEC inhibit 79.
Screening O=C(NCc1ccco1)c1cc(-c2ccco2)on1 returned H69AR growth 86K 93, HCT116 bCat-KO 83, HCT116 PTEN-null 86, Fibroblast inh 91 and HUVEC inhibit 95.
`O=C(CN1CCN(c2ncc(C(F)(F)F)cc2Cl)CC1)NCCNc1ncc(C(F)(F)F)cc1Cl` gave H69AR growth 86K 3.8*, HCT116 bCat-KO 79, HCT116 PTEN-null 74, Fibroblast inh 102 and HUVEC inhibit 76.
Cc1ccc2nc(N/N=C\c3ccc([N+](=O)[O-])o3)nc(-c3ccccc3)c2c1 was read as H69AR growth 86K 13*, HCT116 bCat-KO 2.1*, HCT116 PTEN-null 3.0*, Fibroblast inh 90 and HUVEC inhibit 51.
CCOc1ccc(C(=O)Nc2ccccc2N2CCCC2)cc1 was read as H69AR growth 86K 36*, HCT116 bCat-KO 73, HCT116 PTEN-null 69, Fibroblast inh 92 and HUVEC inhibit 96.
For Cc1cccnc1NC(=O)c1ccc([N+](=O)[O-])o1 the results were HCT116 bCat-KO 56 and HCT116 PTEN-null 45.
For Cc1nc2cc(NC(=O)N3c4ccccc4CC3C)ccc2o1 (stereo not drawn) the results were H69AR growth 86K 82, HCT116 bCat-KO 62, HCT116 PTEN-null 103, Fibroblast inh 101 and HUVEC inhibit 82.
For Cc1noc(C)c1S(=O)(=O)N1CCC(C(=O)N2CCN(c3ccccc3Cl)CC2)CC1 the results were H69AR growth 86K 8.4*, HCT116 bCat-KO 65, HCT116 PTEN-null 79, Fibroblast inh 102 and HUVEC inhibit 98.
Screening COCCCNC(=O)c1ccc(Cn2c(=O)c3ccccc3n(Cc3ccc(C)cc3)c2=O)cc1 returned H69AR growth 86K 43, HCT116 bCat-KO 70, HCT116 PTEN-null 69, Fibroblast inh 75 and HUVEC inhibit 63.
For Cc1c(Br)c([N+](=O)[O-])nn1C(C)C(=O)Nc1ccc2c(c1)OCO2 (stereo not drawn) the results were HCT116 bCat-KO 78 and HCT116 PTEN-null 75.
Cc1cccc(OCc2n[nH]c(=S)n2C2CCCCC2)c1 was read as H69AR growth 86K 22*, HCT116 bCat-KO 82, HCT116 PTEN-null 77, Fibroblast inh 84 and HUVEC inhibit 64.
CC1CC(=O)C(C2c3ccccc3CCN2C(=O)CCl)C(=O)C1 (stereo not drawn) was read as HCT116 bCat-KO 92 and HCT116 PTEN-null 93.
`O=C(Nc1cccnc1)c1c(O)c2cccc3c2n(c1=O)CC3` gave H69AR growth 86K 15*, HCT116 bCat-KO 99, HCT116 PTEN-null 91, Fibroblast inh 100 and HUVEC inhibit 103.

Source: PubChem BioAssay (SRMLSC)
